The values that follow come from ChEMBL document CHEMBL4024770, “Augmentation of Anticancer Drug Efficacy in Murine Hepatocellular Carcinoma Cells by a Peripherally Acting Competitive N-Methyl-d-aspartate (NMDA) Receptor Antagonist” (J Med Chem, 2017).

For data set [1], the target named is Glutamate receptor ionotropic, kainate 3 (Rattus norvegicus, UniProt P42264). As to the kind of experiment: Displacement of [3H]-KA from recombinant homomeric rat GluK3a receptor expressed in baculovirus infected Sf9 insect cell membranes by scintillation counting method. A general note: In a radioligand displacement assay an active substance lowers the binding of a labelled ligand.
Glutamate receptor ionotropic, kainate 3, sequence (P42264 whole entry): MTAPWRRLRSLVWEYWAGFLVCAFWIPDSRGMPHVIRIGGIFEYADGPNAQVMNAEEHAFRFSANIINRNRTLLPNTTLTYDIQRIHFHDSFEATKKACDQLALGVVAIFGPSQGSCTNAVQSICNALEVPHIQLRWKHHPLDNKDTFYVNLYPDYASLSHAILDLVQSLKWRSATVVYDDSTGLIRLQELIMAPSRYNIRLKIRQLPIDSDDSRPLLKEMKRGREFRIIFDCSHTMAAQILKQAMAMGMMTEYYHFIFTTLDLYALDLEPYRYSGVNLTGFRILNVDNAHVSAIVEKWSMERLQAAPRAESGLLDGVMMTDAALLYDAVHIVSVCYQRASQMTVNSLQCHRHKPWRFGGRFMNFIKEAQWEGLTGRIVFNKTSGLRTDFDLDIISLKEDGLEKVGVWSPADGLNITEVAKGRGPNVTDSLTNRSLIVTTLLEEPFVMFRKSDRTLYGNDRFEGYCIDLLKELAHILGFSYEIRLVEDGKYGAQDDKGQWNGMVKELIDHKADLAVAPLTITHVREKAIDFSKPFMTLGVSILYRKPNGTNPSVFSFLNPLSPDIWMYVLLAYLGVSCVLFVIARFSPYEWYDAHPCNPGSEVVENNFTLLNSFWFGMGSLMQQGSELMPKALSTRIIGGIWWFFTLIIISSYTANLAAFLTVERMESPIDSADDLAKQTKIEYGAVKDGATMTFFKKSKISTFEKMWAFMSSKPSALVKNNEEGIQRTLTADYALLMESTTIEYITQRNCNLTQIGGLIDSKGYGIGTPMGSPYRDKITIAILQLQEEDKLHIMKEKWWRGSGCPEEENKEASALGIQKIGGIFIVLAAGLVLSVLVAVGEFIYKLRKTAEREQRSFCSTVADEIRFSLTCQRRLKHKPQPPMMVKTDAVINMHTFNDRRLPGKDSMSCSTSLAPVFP

Data set [2] is described as follows: Displacement of [3H]-AMPA from AMPA receptor in Sprague-Dawley rat brain synaptosomes after 30 mins by scintillation counting method. The class given is subcellular.
A short description of data set [3]: Displacement of [3H]-CGP-39653 from NMDA receptor in Sprague-Dawley rat brain synaptosomes after 60 mins by scintillation counting method. The data set is classed as subcellular.
The target of data set [4] is Glutamate receptor ionotropic, kainate 1 (Rattus norvegicus, UniProt P22756). The experiment in a line: Displacement of [3H]-SYM2081 from recombinant homomeric rat GluK1 (Q)1b receptor expressed in baculovirus infected Sf9 insect cell membranes by scintillation counting method.
Glutamate receptor ionotropic, kainate 1, sequence (P22756 whole entry): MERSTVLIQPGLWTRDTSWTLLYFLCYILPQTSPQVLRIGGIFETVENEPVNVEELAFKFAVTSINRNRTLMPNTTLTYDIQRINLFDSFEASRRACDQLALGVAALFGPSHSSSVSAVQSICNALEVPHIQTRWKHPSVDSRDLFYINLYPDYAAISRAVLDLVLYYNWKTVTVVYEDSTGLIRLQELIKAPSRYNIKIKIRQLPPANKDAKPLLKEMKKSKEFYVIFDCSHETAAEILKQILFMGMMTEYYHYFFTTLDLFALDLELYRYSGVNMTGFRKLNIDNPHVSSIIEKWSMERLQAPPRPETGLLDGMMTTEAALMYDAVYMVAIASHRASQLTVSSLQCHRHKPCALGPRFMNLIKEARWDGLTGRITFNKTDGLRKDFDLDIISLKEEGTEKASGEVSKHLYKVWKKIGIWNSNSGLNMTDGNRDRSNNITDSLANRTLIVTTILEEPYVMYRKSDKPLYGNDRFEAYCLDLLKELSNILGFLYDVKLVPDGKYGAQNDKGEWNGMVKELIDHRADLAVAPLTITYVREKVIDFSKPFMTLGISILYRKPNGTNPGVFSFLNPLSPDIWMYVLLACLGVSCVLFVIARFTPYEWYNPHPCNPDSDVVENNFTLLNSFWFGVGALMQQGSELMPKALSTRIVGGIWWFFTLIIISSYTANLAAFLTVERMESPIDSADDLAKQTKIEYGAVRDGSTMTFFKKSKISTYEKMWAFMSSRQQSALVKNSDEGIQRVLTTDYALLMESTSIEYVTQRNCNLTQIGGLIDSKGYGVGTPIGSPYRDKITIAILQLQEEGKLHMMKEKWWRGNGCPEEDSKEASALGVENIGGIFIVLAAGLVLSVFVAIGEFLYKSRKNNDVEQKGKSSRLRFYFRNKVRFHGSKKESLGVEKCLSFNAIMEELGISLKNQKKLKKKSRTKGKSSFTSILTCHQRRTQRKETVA
For data set [5], the target named is Ionotropic glutamate receptor NMDA 1/2D (Rattus norvegicus, UniProt P35439+Q62645). The experiment in a line: Antagonist activity at recombinant rat GluN1a/GluN2D expressed in Xenopus laevis oocytes assessed as inhibition of glycine/glutamate-mediated current responses by two-electrode voltage clamp method. The class given is cell-based. Summed up:
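Xenopus oocytes were injected with rat GluN1 and GluN2A–D cRNA (1:2) and recorded 2–6 days later by TEVC at room temperature, −40 mV, in Ba2+-containing recording solution, pH 7.4. Currents were evoked by 100 μM glycine plus glutamate at 2–3× EC50: 10 μM for GluN2A, 3 μM for GluN2B and GluN2C, 1 μM for GluN2D. IC50 from Hill fits per oocyte; Ki estimated.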

For data set [6], the system named is Plasma. As to the kind of experiment: Tmax in mouse plasma at 10 mg/kg, ip administered as bolus dose by LC-MS/MS analysis. The class given is ADME, organism-based. Conditions: in vivo. Summed up: (§1)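 Adult male mice (25 ± 5 g) given a single 10 mg/kg i.p. bolus, prepared as a 5.0 mM solution in 0.9% NaCl. Animals were decapitated at five time points between 10 and 240 min. Plasma was precipitated with acetonitrile containing internal standard. Brain and liver were homogenized in water (1:3) and precipitated the same way. Analysis by LC-MS/MS, with AUC0–240, Cmax, tmax, t½β and liver/plasma ratio derived from the concentration-time data.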

Data set [7] relates to Plasma. The experiment in a line: Elimination half life in mouse plasma at 10 mg/kg, ip administered as bolus dose by LC-MS/MS analysis. The data set is classed as ADME, organism-based. As to conditions: in vivo. Summed up: as §1
In data set [8] the test system is Liver. As to the kind of experiment: AUC (0 to 240 mins) in mouse liver at 10 mg/kg, ip administered as bolus dose by LC-MS/MS analysis. The class given is ADME, organism-based. The arrangement: dose 10 mg/kg, time < 4 hr, route intraperitoneal. As to conditions: in vivo, 4 h. Summed up:
as §1

In data set [9] the test system is Liver. As to the kind of experiment: Cmax in mouse liver at 10 mg/kg, ip administered as bolus dose by LC-MS/MS analysis. The arrangement: dose 10 mg/kg, route intraperitoneal. The class given is ADME, organism-based. As to conditions: in vivo. Summed up:
as §1

Data set [10] relates to Liver. The experiment in a line: Tmax in mouse liver at 10 mg/kg, ip administered as bolus dose by LC-MS/MS analysis. Conditions: in vivo. The class given is ADME, organism-based. Summed up:
as §1

The species entered for data set [11] is Mus musculus. The experiment in a line: Antagonist activity at NMDA receptor in Nras driven p53 deficient mouse HCC cell membranes assessed as LPS-stimulated PGE2 levels at 10 uM after 24 hrs by LC-MS/MS method (reference value: 162 +/- 7%). The arrangement: scale not given: the % may be the effect or the level left. Summed up:
(§2)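 Mouse Nras-driven p53−/− HCC cells in DMEM with 2 mM L-glutamine, 10% heat-inactivated FBS and penicillin/streptomycin. Cells incubated 24 h with or without antagonist, either without LPS or with 2.5 μg/mL LPS in the growth medium. Cells washed three times with ice-cold HBSS and lysed in acetonitrile on ice. PGE₂ in lysates measured by LC-MS/MS (LLOQ 1 nM) and expressed as % of control; n=3.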

Data set [12] can be described thus: Liver to plasma partition coefficient in mouse at 10 mg/kg, ip administered as bolus dose by LC-MS/MS analysis. The class given is ADME, organism-based. As to conditions: other tissue. Summed up:
as §1

The species entered for data set [13] is Mus musculus. As to the kind of experiment: Antagonist activity at NMDA receptor in Nras driven p53 deficient mouse HCC cell membranes assessed as PGE2 levels at 10 uM after 24 hrs by LC-MS/MS method relative to control. The arrangement: scale not given: the % may be the effect or the level left. Summed up:
as §2

For data set [14], the species on record is Mus musculus. As to the kind of experiment: Antagonist activity at NMDA receptor in Nras driven p53 deficient mouse HCC cell membranes assessed as Abcg2 protein expression levels at 10 uM by […] analysis relative to control. The arrangement: scale not given: the % may be the effect or the level left. Summed up:
(§3)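 Mouse Nras-driven p53−/− HCC cells in DMEM with 10% FBS, exposed 48 h with or without 10 μM antagonist, washed, pelleted and snap-frozen. Crude membrane fraction isolated. 50 μg protein reduced, alkylated, precipitated, then Lys-C digested (3 h, rt) and trypsin digested (1:100, 37°C, 16 h). One unique peptide per transporter quantified by multiplexed SRM/MRM LC-MS/MS against stable isotope-labelled standards. Unpaired two-tailed t-test versus control, n=4.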

The species entered for data set [15] is Mus musculus. As to the kind of experiment: Antagonist activity at NMDA receptor in Nras driven p53 deficient mouse HCC cell membranes assessed as Slc2a1 protein expression levels at 10 uM by […] analysis relative to control. The arrangement: scale not given: the % may be the effect or the level left. Summed up:
as §3

Data set [16] is filed under the species Mus musculus. The experiment in a line: Antagonist activity at NMDA receptor in Nras driven p53 deficient mouse HCC cell membranes assessed as Slc7a5 protein expression levels at 10 uM by SMR/MRM analysis relative to control. The arrangement: scale not given: the % may be the effect or the level left. Summed up:
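Nras p53−/− mouse HCC cells were exposed to 10 μM for 48 h, washed, and pelleted. Crude membrane fractions (50 μg protein) were denatured in guanidine, reduced/alkylated and precipitated. They were then digested with Lys-C (rt, 3 h) and trypsin (37 °C, 16 h) with stable-isotope peptide standards. Slc7a5 was quantified by multiplexed SRM/MRM LC-MS/MS, one unique peptide per protein. Mean ± SEM, n=4, versus control.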

Data set [17] is filed under the species Mus musculus. As to the kind of experiment: Antagonist activity at NMDA receptor in Nras driven p53 deficient mouse HCC cell membranes assessed as decrease in Abcb1/Abcg2 protein expression levels by measuring sorafenib accumulation at 10 uM preincubated for 24 hrs followed by compound wash out and addition of sorafenib measured after 30 mins by LC/MS-MS method relative to control. The arrangement: scale not given: the % may be the effect or the level left. Summed up: (§4)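 Nras p53−/− HCC cells (1 × 10⁵/well) were pretreated 24 h with or without 10 μM. They were then washed 3× in warm HBSS (choline chloride, pH 7.4) and incubated at 37 °C with probe in HBSS. Incubation was 30 min for [3H]-digoxin, 20 μM fluorescein or 10 μM sorafenib, and 5 min for [14C]-L-leucine or [14C]-D-glucose. Cells were washed ice-cold and lysed in 0.1 M NaOH. Read-out was scintillation, fluorescence or LC-MS/MS, normalized to protein.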

Data set [18] is filed under the species Mus musculus. As to the kind of experiment: Antagonist activity at NMDA receptor in Nras driven p53 deficient mouse HCC cell membranes assessed as decrease in Slc2a1 protein expression levels by measuring [14C]-D-glucose accumulation at 10 uM preincubated for 24 hrs followed by compound wash out and addition of [14C]-D-glucose measured after 5 mins by scintillation counting method relative to control. The arrangement: scale not given: the % may be the effect or the level left. Summed up: as §4

The species named for data set [19] is Mus musculus. The experiment in a line: Antagonist activity at NMDA receptor in Nras driven p53 deficient mouse HCC cell membranes assessed as potentiation of 10 uM sorafenib-mediated antiproliferative activity by measuring cell viability at 100 uM after 72 hrs by resazurin assay (reference value: […] +/- […]%). In general terms: The colour change of resazurin is a common sign of viable cells or microbes.

The test system of a further data set is Brain. The experiment in a line: Drug uptake in mouse brain at 100 uM administered via perfusion. Conditions: in vivo, other.

Ionotropic glutamate receptor NMDA 1/2D, sequence (Q62645 whole entry, other chains not shown): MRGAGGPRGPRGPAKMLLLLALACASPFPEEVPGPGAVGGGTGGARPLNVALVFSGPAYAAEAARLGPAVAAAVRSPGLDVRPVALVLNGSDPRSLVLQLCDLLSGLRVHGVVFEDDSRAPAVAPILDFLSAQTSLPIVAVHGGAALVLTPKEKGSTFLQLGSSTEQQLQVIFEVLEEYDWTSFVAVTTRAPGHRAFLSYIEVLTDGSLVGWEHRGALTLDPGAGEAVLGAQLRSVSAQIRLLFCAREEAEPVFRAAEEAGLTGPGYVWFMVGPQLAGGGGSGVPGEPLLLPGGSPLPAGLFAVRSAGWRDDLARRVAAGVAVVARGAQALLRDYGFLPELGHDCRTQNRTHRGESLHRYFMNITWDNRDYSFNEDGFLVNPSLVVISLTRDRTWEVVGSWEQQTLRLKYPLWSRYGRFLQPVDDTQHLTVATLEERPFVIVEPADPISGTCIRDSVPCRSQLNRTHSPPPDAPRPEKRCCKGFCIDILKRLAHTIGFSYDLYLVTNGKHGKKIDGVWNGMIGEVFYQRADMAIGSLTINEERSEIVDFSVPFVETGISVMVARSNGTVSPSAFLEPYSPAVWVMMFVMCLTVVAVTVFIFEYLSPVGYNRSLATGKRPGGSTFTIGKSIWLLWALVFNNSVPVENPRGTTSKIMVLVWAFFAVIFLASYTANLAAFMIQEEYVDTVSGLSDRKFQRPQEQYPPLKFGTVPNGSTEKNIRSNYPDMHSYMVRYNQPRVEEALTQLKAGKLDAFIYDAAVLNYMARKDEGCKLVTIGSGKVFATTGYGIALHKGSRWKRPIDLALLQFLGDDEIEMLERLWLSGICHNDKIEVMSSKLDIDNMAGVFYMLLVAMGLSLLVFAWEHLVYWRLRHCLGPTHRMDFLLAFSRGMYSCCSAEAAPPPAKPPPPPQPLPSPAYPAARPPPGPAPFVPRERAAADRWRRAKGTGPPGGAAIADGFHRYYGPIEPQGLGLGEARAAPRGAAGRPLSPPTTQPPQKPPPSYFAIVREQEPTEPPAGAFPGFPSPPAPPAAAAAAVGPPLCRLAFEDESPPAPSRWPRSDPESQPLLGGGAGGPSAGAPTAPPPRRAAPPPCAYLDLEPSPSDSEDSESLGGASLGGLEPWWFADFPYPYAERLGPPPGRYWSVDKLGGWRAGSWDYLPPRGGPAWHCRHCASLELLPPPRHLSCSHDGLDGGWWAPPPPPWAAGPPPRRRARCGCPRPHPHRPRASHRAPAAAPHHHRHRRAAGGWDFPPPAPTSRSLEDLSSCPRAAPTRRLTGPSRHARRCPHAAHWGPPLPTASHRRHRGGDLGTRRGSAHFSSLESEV

The term Ki denotes a measure of affinity in units of concentration, obtained from inhibition or displacement. In general, IC50 refers to the concentration at which inhibition is half-maximal. For orientation: pKi means −log10 of the Ki, conventionally taken in molar units. As usually defined, the Tmax is the time from dosing to the highest level. As a reminder, the Kp is the ratio of the level in a tissue or fluid to that in plasma or blood. For the molecule `Cl.O=C(O)c1cc([C@H]2CCN[C@@H]2C(=O)O)ccc1Cl`, the Ki turned out to be 131 µM in data set [1], 0.63 µM in data set [3], 154 µM in [4] and 41 µM in data set [5]. Moreover, the results for the IC50 in data set [2] and in data set [5] were more than 100 µM and 170 µM, respectively. This molecule also returned a negative-log Ki (pKi) in [3] of 6.22. In addition, the time to peak (Tmax) worked out at 15 min in the data set on Plasma [6] and 30 min in the data set on Liver [10]. Besides, in the data set with Plasma [7], the “beta t1/2” value is 30 min. This molecule returned an AUC with Liver [8] of 575 nmol·min/g. For the same molecule, the Cmax in the data set on Liver [9] was found to be 8.7 nmol/g. The Activity in the data set listed under Mus musculus [11] came to 127%; in the data set listed under Mus musculus [13] it was 68%; in the data set filed under Mus musculus [14] it was 34%; in the data set filed under Mus musculus [15], 42%; in the data set listed under Mus musculus [16], 24%; in the data set filed under Mus musculus [17], 152%. The Activity came out at 84% in the data set filed under Mus musculus [18] and 24% in the data set filed under Mus musculus [19]. The molecule also displayed a Kp in [12] of 0.19. In addition, in the data set with Brain, the Drug uptake is recorded as 5 pmol/g.
